ChEMBL document CHEMBL3526120, “Plasma stability-dependent circulation of acyl glucuronide metabolites in humans: how circulating metabolite profiles of muraglitazar and peliglitazar can lead to misleading risk assessment” (Drug Metab Dispos, 2011)

How the values were obtained:
Homo sapiens [1] = test: Drug metabolism in human plasma assessed as muraglitazar-1-O-beta-acyl glucuronide formation at 20 mg, po administered as single dose after 1 hr by HPLC analysis; format: ADME, organism-based; conditions: in vivo
Summary of the method: (§1)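 Healthy male volunteers received a single oral [14C] dose (approximately 100 μCi) in PEG-400 after fasting. K2EDTA blood drawn at 1, 4, 12 and 24 h. Plasma acidified to 5% acetic acid, stored at -20°C, pooled across subjects and extracted three times with methanol/acetonitrile (1:3). Radio-HPLC used fraction collection and counting; protein pellets were counted after NaOH digestion.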

Hepatocyte = test: Drug metabolism in human hepatocytes assessed as glucuronidation rate per 10^6 cells at 5 uM after 1 hr by LC-MS/HPLC analysis in Krebs-Henseleit buffer
Homo sapiens [2] = test: Drug metabolism in human plasma assessed as acyl isomer formation at 20 mg, po administered as single dose by HPLC analysis; format: ADME, organism-based; conditions: in vivo; summary of the method: as §1
Homo sapiens [3] = test: Drug metabolism in human plasma assessed as muraglitazar-1-O-beta-acyl glucuronide formation at 20 mg, po administered as single dose measured after 4 to 24 hrs by HPLC analysis; format: ADME, organism-based; conditions: in vivo; summary of the method: as §1
Liver microsome [4] = test: Drug metabolism in human liver microsomes assessed as glucuronidation rate per mg of protein at 10 uM after 15 mins by LC-MS/HPLC analysis in presence of 2 mM UDPGA; format: ADME; conditions: 0.25 h
Summary of the method: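 Human liver microsomes (1 mg/mL protein) with substrate 10 μM final, UDPGA 2 mM, MgCl2 10 mM, Tris 100 mM pH 7.4. Started with substrate at 37°C, stopped after 15 min with one volume acetonitrile, centrifuged. Supernatant analysed by LC/MS; fraction from the 278 nm UV trace as metabolite/(metabolite + parent).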

[5] = Drug excretion in human urine at 20 mg, po measured during 0 to 168 hrs; format: ADME, organism-based; conditions: read-out: Drug excretion
[6] = Drug excretion in human bile at 20 mg, po measured during 3 to 8 hrs; format: ADME, organism-based; conditions: read-out: Drug excretion
[7] = Chemical stability of compound assessed as aglycon formation rate in 50 mM phosphate buffer at pH 7.4 by HPLC analysis; format: physicochemical
Summary of the method: (§2)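 Synthetic 1-O-β-acyl glucuronide at 50 μg/mL, incubated at 37°C and pH 7.4. […] used 50 mM sodium phosphate buffer; […] used human plasma buffered with 50 mM phosphate. Samples were taken at 0.25–48 h (3 tubes per time point), frozen at -80 °C and run on HPLC system III. Aglycon formation rate is the mean of rates within the linear range (<3 hr).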

[8] = Drug excretion in human urine treated with [14C][…] at […], po measured during 0 to 168 hrs; format: ADME, organism-based; conditions: in vivo
Plasma = test: Stability in human plasma assessed as aglycon formation rate by HPLC analysis in presence of 50 mM phosphate; format: ADME, cell-free; summary of the method: as §2
Liver microsome [9] = test: Drug metabolism in human liver microsomes assessed as glucuronide oxidation rate per mg of protein in presence of NADPH; format: ADME
Summary of the method: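 Acyl glucuronide (20 μM) was incubated for 15 min with human liver microsomes (2 mg/mL protein) in 50 mM sodium phosphate, with and without 1 mM NADPH. Products were separated on HPLC system II, quantified by UV at 278 nm and identified by LC/MS.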

[10] = Drug excretion in human bile treated with [14C][…] at […], po measured during 3 to 8 hrs; format: ADME, organism-based; conditions: in vivo
Homo sapiens [11] = test: Drug level in human plasma assessed as compound formation treated with [14C]peliglitazar at 10 mg, po administered as single dose measured after 1 to 24 hrs by HPLC analysis; format: ADME, organism-based; conditions: in vivo
Summary of the method: (§3)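 Healthy males aged 18–45 (four subjects) fasted at least 8 h, then took a single oral PEG-400 solution (~100 μCi) of [14C]muraglitazar 20 mg or [14C]peliglitazar 10 mg. K2EDTA plasma was taken at 1, 4, 12 and 24 h, acidified to 5% acetic acid and stored at -20 °C. Plasma was pooled across subjects, extracted three times with methanol/acetonitrile (1:3), and fractions from HPLC system II were radiocounted. Concentration came from relative radioactivity distribution, total radioactivity and specific activity.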

Homo sapiens [12] = test: Drug metabolism in human plasma assessed as peliglitazar-1-O-beta-acyl glucuronide formation at 10 mg, po administered as single dose measured after 1 to 24 hrs by HPLC analysis; format: ADME, organism-based; conditions: in vivo; summary of the method: as §1
Homo sapiens [13] = test: Drug metabolism in human plasma assessed as acyl isomer formation at 10 mg, po administered as single dose by HPLC analysis; format: ADME, organism-based; conditions: in vivo; summary of the method: as §1
[14] = Drug excretion in human urine treated with [14C]muraglitazar at 20 mg, po measured during 0 to 168 hrs; format: ADME, organism-based; conditions: in vivo
Homo sapiens [15] = test: Drug level in human plasma assessed as compound formation treated with [14C]muraglitazar at 20 mg, po administered as single dose measured after 1 hr by HPLC analysis; format: ADME, organism-based; conditions: in vivo; summary of the method: as §3
[16] = Drug excretion in human bile treated with [14C]muraglitazar at 20 mg, po measured during 3 to 8 hrs; format: ADME, organism-based; conditions: in vivo

| SMILES | Drug metabolism (Hepatocyte) [pmol/min] | Drug metabolism (Liver microsome [4]) [pmol/min] | dose excreted [5] [%] | dose excreted [6] [%] | Drug metabolism [7] [ug/ml.hr] | Drug metabolism (Plasma) [ug/ml.hr] | Drug metabolism (Liver microsome [9]) [pmol/min] | also measured |
| --- | --- | --- | --- | --- | --- | --- | --- | --- |
| COc1ccc(OC(=O)N(CC(=O)O)C[14c]2[14cH][14cH][14c](OCCc3nc(-c4ccccc4)oc3C)[14cH][14cH]2)cc1 | 60 | 33 | – | – | – | – | – | Drug metabolism (Homo sapiens [1]): metabolite_detected; Drug metabolism (Homo sapiens [2]): metabolite_not_detected; Drug metabolism (Homo sapiens [3]): metabolite_not_detected |
| COc1ccc(OC(=O)N(CC(=O)O)Cc2ccc(OCCc3nc(-c4ccccc4)oc3C)cc2)cc1 [MURAGLITAZAR] | – | – | 2.13 | 39.9 | – | – | – | – |
| COc1ccc(OC(=O)N(CC(=O)O[C@@H]2O[C@H](C(=O)O)[C@@H](O)[C@H](O)[C@H]2O)[C@@H](C)c2ccc(OCCc3nc(-c4ccccc4)oc3C)cc2)cc1 | – | – | – | – | 0.5 | 5.9 | 24 | Drug excretion [8]: 0.24%; Drug excretion [10]: 16%; Drug metabolism (Homo sapiens [11]): metabolite_detected |
| COc1ccc(OC(=O)N(CC(=O)O)[14C@@H](C)c2ccc(O[14CH2]Cc3nc(-c4ccccc4)oc3C)cc2)cc1 | 49 | 32 | – | – | – | – | – | Drug metabolism (Homo sapiens [12]): metabolite_detected; Drug metabolism (Homo sapiens [13]): metabolite_not_detected |
| COc1ccc(OC(=O)N(CC(=O)O[C@@H]2O[C@H](C(=O)O)[C@@H](O)[C@H](O)[C@H]2O)Cc2ccc(OCCc3nc(-c4ccccc4)oc3C)cc2)cc1 | – | – | – | – | 3.5 | 16.7 | 22 | Drug excretion [14]: 0.81%; Drug metabolism (Homo sapiens [15]): metabolite_detected; Drug excretion [16]: 15% |
| COc1ccc(OC(=O)N(CC(=O)O)[C@@H](C)c2ccc(OCCc3nc(-c4ccccc4)oc3C)cc2)cc1 [PELIGLITAZAR] | – | – | 1.24 | 24.4 | – | – | – | – |
